Measurements reported in ChEMBL document CHEMBL5344432, “Identification of a Dual Autophagy and REV-ERB Inhibitor with in Vivo Anticancer Efficacy” (J Med Chem, 2024).
The source made the active and inactive calls. The calls are words filed in the database; no cut-off is given here.

Tests used:
BT-474 [1] = experiment: Cytotoxicity against human BT-474 cells; type: functional
In short: (§1)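 BT-474 breast cancer cells and nontumorigenic HMECs treated 48 h with concentrations up to 30 μM. CC50 derived from concentration–response viability plots. Values >30 μM assigned when viability fell by less than 50% of vehicle at 30 μM. Mean ± SEM, n ≥ 3.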

[2] = Cytotoxicity against HMECs; type: toxicity, cell-based, HMEC; conditions: human, HMEC cells; in short: as §1
[3] = Metabolic stability in mouse liver microsomes assessed as parent compound remaining preincubated for 15 mins followed by NADPH addition and measured after 1 hr by LC-MS/MS analysis; type: ADME, Microsome; conditions: time 75 min, read-out: Stability
In short: (§2)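 Microsomal stability assessed in mouse, human, rat or dog liver microsomes with NADPH cofactor. Half-life and percent parent remaining at 60 and 120 min reported. Mean of at least two independent experiments, each in two technical replicates.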

[4] = Metabolic stability in mouse liver microsomes assessed as parent compound remaining preincubated for 15 mins followed by NADPH addition and measured after 2 hrs by LC-MS/MS analysis; type: ADME, Microsome; conditions: time 135 min, read-out: Stability; in short: as §2
[5] = Metabolic stability in human liver microsomes assessed as parent compound remaining preincubated for 15 mins followed by NADPH addition and measured after 1 hr by LC-MS/MS analysis; type: ADME, Microsome; conditions: time 75 min, read-out: Stability; in short: as §2
[6] = Metabolic stability in human liver microsomes assessed as parent compound remaining preincubated for 15 mins followed by NADPH addition and measured after 2 hrs by LC-MS/MS analysis; type: ADME, Microsome; conditions: time 135 min, read-out: Stability; in short: as §2
[7] = Metabolic stability in mouse liver microsomes assessed as half life preincubated for 15 mins followed by UDPGA addition and measured after 2 hrs by LC-MS/MS analysis; type: ADME, Microsome; conditions: time 135 min
In short: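 Mouse and human liver microsomes incubated with UDPGA cofactor. Half-life and percent parent remaining at 120 min reported. Mean of at least two independent experiments, each in two technical replicates.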

[8] = Metabolic stability in dog liver microsomes assessed as half life preincubated for 15 mins followed by NADPH addition and measured after 1 to 2 hrs by LC-MS/MS analysis; type: ADME, Canis lupus familiaris, Microsome; conditions: liver microsomes, time 75-135 min; in short: as §2
[9] = Metabolic stability in rat liver microsomes assessed as parent compound remaining preincubated for 15 mins followed by NADPH addition and measured after 1 to 2 hrs by LC-MS/MS analysis; type: ADME, Microsome; conditions: time 75-135 min; in short: as §2
[10] = Metabolic stability in dog liver microsomes assessed as parent compound remaining preincubated for 15 mins followed by NADPH addition and measured after 1 to 2 hrs by LC-MS/MS analysis; type: ADME, Canis lupus familiaris, Microsome; conditions: time 75-135 min; in short: as §2
BT-474 [11] = experiment: Induction of apoptosis in human BT-474 cells assessed as increase in caspase activity after 24 hrs; type: functional, cell-based; conditions: dose 2.5-10 µM
In short: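 BT-474 cells treated at a range of concentrations. Apoptosis read out as caspase activity and as cleaved PARP protein by immunoblot.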

A-375 [12] = experiment: Cytotoxicity against human A-375 cells; type: functional
In short: (§3)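 Human cancer lines (A375, MDA-MB-231, OMM-1, UPMM-2, CAPAN-2, HepG2, HT-29, HCT116) treated up to 30 μM. CC50 derived from concentration–response viability plots. Mean ± SEM, n ≥ 6. Two-tailed unpaired t test used between compounds.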

Capan-2 = experiment: Cytotoxicity against human Capan-2 cells; type: functional; in short: as §3
HepG2 = experiment: Cytotoxicity against human HepG2 cells; type: functional; in short: as §3
HCT-116 = experiment: Cytotoxicity against human HCT-116 cells; type: functional; in short: as §3
[13] = Half life in CD1 mouse at 10 mg/kg, ip measured upto 24 hrs; type: ADME, organism-based; conditions: in vivo
In short: (§4)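 Female CD1 mice given a single 10 mg/kg ip dose. Plasma concentration–time profile analyzed by noncompartmental analysis for half-life and volume of distribution. A two-compartment model was also fitted.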

[14] = Cmax in CD1 mouse at 10 mg/kg, ip measured upto 24 hrs; type: ADME, organism-based; design: dose 10 mg/kg, time < 24 hrs, route ip; conditions: in vivo; in short: as §4
[15] = Tolerability in CD1 mouse assessed as appearance of arched backs at 138 micromol/kg, ip; type: toxicity; conditions: in vivo, dose 138 µmol/kg
In short: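 Female CD1 mice given daily ip injections at 138 μmol/kg (62 mg/kg). Animals observed for arched backs and lethargy.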

[16] = Tolerability in CD1 mouse assessed as reduction in body weight at 138 micromol/kg, ip measured after 2 days; type: toxicity, organism-based; conditions: in vivo, 48 h, dose 138 µmol/kg, time 2 day
In short: (§5)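 Body weight tracked in female CD1 mice under three regimens: 138 μmol/kg (62 mg/kg) ip daily, assessed after 2 days; 138 μmol/kg every other day over 8 days; 69 μmol/kg (31 mg/kg) daily over 8 days.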

[17] = Tolerability in CD1 mouse assessed as reduction in body weight at 69 micromol/kg, ip administered every daily for 8 days; type: toxicity, organism-based; conditions: in vivo, 192 h, dose 69 µmol/kg, time 8 day; in short: as §5
A-375 [18] = experiment: Antitumor activity against human A-375 cells xenografted in NMRI-Foxn1nu mouse assessed as tumor growth inhibition at 30 mg/kg, ip administered as 3 days on and 2 days off schedule and measured after 15 days; type: functional; conditions: A-375, 360 h, time 15 day, read-out: TGI
In short: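 Female NMRI-Foxn1nu mice with subcutaneous A375 flank tumors, grouped by matched tumor volume. Dosing: 30 mg/kg ip or saline, 3 days daily then 2 days off. Tumors measured by digital caliper until day 15. Excised tumors then sized as (W × D × L)/2 and weighed. n = 8; Mann–Whitney two-tailed test for the excised endpoints.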

[19] = Inhibition of REV-ERBbeta (unknown origin) transcription expressed in HEK293 cells incubated for 24 hrs by gaussia luciferase based assay; type: cell-based; conditions: Homo sapiens, HEK293, 24 h
In short: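 HEK-293 cells cotransfected with REV-ERBβ and a luciferase reporter driven by two repeats of a REV-ERB response element (RevRE) consensus, then treated across a concentration range. Luciferase activity is expressed as fold of DMSO vehicle, mean ± SEM, n = 6, and EC50 is taken from the concentration-response curve. A parallel reporter carrying a mutated RevRE served as a specificity control.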

HEK293 = experiment: Inhibition of REV-ERBbeta (unknown origin) transcription expressed in HEK293 cells harboring mutated RevRE incubated for 24 hrs by gaussia luciferase based assay; type: cell-based; conditions: Homo sapiens
In short: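 HEK-293 cells cotransfected with REV-ERBβ and a luciferase reporter bearing a mutated RevRE that REV-ERB cannot bind. Luciferase activity expressed as fold over DMSO vehicle. Mean ± SEM, n = 6.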

A375 (human) [20] = experiment: Inhibition of autophagy in human A375 cells expressing EGFP-LC3B assessed as increase in SQSTM1 protein level at 2.5 uM after 24 hrs by immunoblotting analysis
[21] = Metabolic stability in mouse liver microsomes assessed as half-life preincubated for 15 mins followed by UDPGA addition and measured after 2 hrs by LC-MS/MS analysis
A375 (human) [22] = experiment: Inhibition of autophagy in human A375 cells expressing EGFP-LC3B assessed as accumulation of autophagosome after 24 hrs by Hoechst 33342 staining based fluorescent microscopy analysis; conditions: dose 1.25-5 µM

- remaining at 1 h [3]: 84%
- remaining at 2 h [4]: 72%
- remaining at 1 h [5]: 81%
- remaining at 2 h [6]: 68%
- half-life [7]: > 2 h
- half-life [8]: > 1 h
- Stability [9]: 98%
- Stability [10]: 89%
- t1/2 [13]: 9.67 h
- Cmax [14]: 0.28023 µg/mL
- EC50 [19]: 3.61 µM
- t1/2 at 2 h [21]: > 2 h
Structure (SMILES): Fc1ccc(C2(NCc3ccc(F)c(CC4CCNCC4)c3)CCCC2)cc1
- CC50 (BT-474 [1]): 2.31 µM
- CC50 [2]: > 30 µM
- Activity (BT-474 [11]): Dose-Dependent Effect
- CC50 (A-375 [12]): 2.56 µM
- CC50 (Capan-2): 6.86 µM
- CC50 (HepG2): 1.49 µM
- CC50 (HCT-116): 4.56 µM
- Activity [15]: Non-Toxic
- Activity [16]: Toxic
- Activity [17]: Toxic
- inhibition in vivo at 30 mg/kg (A-375 [18]): 55%
- inhibition (HEK293): inactive
- inhibition (A375 (human) [20]): Active
- inhibition (A375 (human) [22]): Dose-Dependent Effect
